# Calpain2 inh: inhibitors of pig calpain II, primary screen, biochemical, fluorogenic peptide substrate, 1536-well; inhibition, % at 16 µM; purified calpain II, 30 min; 0.37% of 220,000 active;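 active means inhibition above about 50%, limit read from the data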
# Rad51 HR inh: human RAD51 strand exchange inhibitors, primary screen, biochemical, fluorescence; DNA repair protein RAD51 homolog 1 (Homo sapiens), Q06609; hRad51 DNA strand exchange, fluorescence dequenching; inhibition, % at 10 µM; 0.085% of 200,000 active; AID 1385, 2008;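 active means inhibition above 40% at the single screening dose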;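 further: 0% = DMSO control wells and 100% = blanks with heterologous ssDNA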
#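 Material: Human Rad51 nucleoprotein filaments preassembled on unlabelled ssDNA | Also added: Labelled 47-mer dsDNA for strand exchange | Dosing: Single dose, 10 µM final compound | Schedule: 30-min compound preincubation and 15-min exchange, both room temperature | Technique: Fluorescence dequenching at 485/520 nm | Measure: Percent inhibition relative to plate controls and blanks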
# PMI activator: activators of human PMI, primary screen, biochemical, fluorescence intensity, near-Km mannose 6-phosphate; Mannose-6-phosphate isomerase (Homo sapiens), P34949; purified human PMI, coupled resazurin fluorescence, 20 min; hits give high values; 1 = vehicle control, 0 substrate-free wells; activation factor at 20 µM; 0.005% of 190,000 active; AID 1214, 2008;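 active means activation factor of 2 or more at 20 µM, relative to plate controls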
# Target sequence (P34949 whole entry, looked up): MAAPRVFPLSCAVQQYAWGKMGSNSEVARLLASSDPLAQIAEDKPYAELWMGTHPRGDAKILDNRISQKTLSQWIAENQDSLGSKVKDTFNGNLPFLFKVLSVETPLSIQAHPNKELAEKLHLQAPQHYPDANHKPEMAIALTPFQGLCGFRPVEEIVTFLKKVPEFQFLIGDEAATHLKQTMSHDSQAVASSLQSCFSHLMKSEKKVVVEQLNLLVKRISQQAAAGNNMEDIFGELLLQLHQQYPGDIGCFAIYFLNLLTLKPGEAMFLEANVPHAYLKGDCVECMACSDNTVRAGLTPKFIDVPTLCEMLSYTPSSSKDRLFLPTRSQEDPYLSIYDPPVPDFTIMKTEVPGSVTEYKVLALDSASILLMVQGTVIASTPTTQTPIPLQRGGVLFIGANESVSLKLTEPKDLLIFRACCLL
# L major viab: Leishmania major promastigote growth inhibition, primary screen. Leishmania major promastigotes, resazurin fluorescence viability. inhibition, % at 10 µM. 9% of 200,000 active; in the data active means inhibition above about 50%;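 further: promastigotes grown with compound for 44 hours at 28 °C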
# PMI act satM6P: human PMI activators, high substrate, primary screen, biochemical, fluorescence intensity, near-saturating mannose 6-phosphate | 0.34% of 190,000 active | activation factor at 20 µM | Mannose-6-phosphate isomerase (Homo sapiens), P34949 | coupled PMI enzyme assay, resazurin fluorescence, 20 min; hits give high values; 1 = untreated enzyme, 0 = substrate-free blank;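 active means activation factor of 2 or more at 20 µM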
#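 Test system: human phosphomannose isomerase with PGI, G6PDH, diaphorase coupling enzymes; amount: 15 ng/mL PMI; incubation: enzyme reaction with compound 20 min at room temperature; technique: resorufin fluorescence (Ex 544/Em 590 nm) from resazurin via diaphorase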
# WT yeast gro inh: growth inhibition of WT strain, primary screen, mitochondrial fusion inhibitor project, WT and mutant strains, chemical genetic; inhibition, % at 10 µM; AID 1362, 2008; mitochondrial fusion phenotypic screen; 2.1% of 190,000 active; in the data active means inhibition above about 58%; tested in S. cerevisiae
# Active calls of the source: *; i = inactive; / = no result given. An excerpt weighted towards active compounds, which were near 9.8% of everything screened.
SMILES,Calpain2 inh,Rad51 HR inh,PMI activator,L major viab,PMI act satM6P,WT yeast gro inh
CCN1CCN(c2ncc3c(n2)CC(c2cc(OC)c(OC)c(OC)c2)CC3=O)CC1 (centres undefined),28.8,-0.9,0.9,99.8*,0.9,-0.1
Clc1ccc(OCCN2CCOCC2)cc1Cl,-11.5,-2.4,0.9,86.5*,0.9,-16.9
CN(C)CC(C)(C)CNC(=S)NCc1ccc2c(c1)OCO2,-4.9,8.1,1,-1.6,1,4.8
CCOc1ccc(NC(=O)CN2C(=O)/C(=C3\SC(=S)N(C4CCS(=O)(=O)C4)C3=O)c3ccccc32)cc1 (centres undefined),62.6*,-2.3,/,/,/,/
O=C(NCc1ccco1)/C(=C\c1cccs1)NC(=O)c1ccco1,14.0,7.5,1,-1.1,1,3.8
O=[N+]([O-])c1nn(-c2ccccc2)n(O)c1=NC1CCN(Cc2ccccc2)CC1,-7.2,-0.9,1,42.1,0.9,-16.0
COc1ccc(S(=O)(=O)Nc2cc(C(=O)NCCCN3CCOCC3)ccc2N2CCOCC2)cc1,-17.7,18.1,1,1.3,1,-6.9
Cc1[nH]c(=S)c(C#N)c2c1CCCC2,-4.1,3.5,1.7,1.1,2*,-0.9
O=C(O)CC(CC(=O)O)(C(=O)O)c1ccccc1,-20.3,/,/,/,/,/
CC(=O)Nc1ccc(NC(=O)C2CCCN2C(=O)Nc2ccc(F)c([N+](=O)[O-])c2)cc1 (centres undefined),7.0,15.1,0.9,-9.0,0.9,-20.8
Cc1ccc(S(=O)(=O)CCC(=O)OCc2ccccc2F)cc1,-10.7,-4.0,0.9,-8.5,0.9,-7.8
Cc1cccc(-c2nnc(SCC3CNC(=O)O3)n2-c2ccc(Cl)cc2)c1 (centres undefined),19.5,-1.6,1.1,95.7*,1.1,5.0
Cc1ccc(N2C(=O)Nc3ccccc3C2(O)C(=O)N2CCN(c3ccccn3)CC2)cc1C (centres undefined),-3.7,7.3,1,31.1,1,-6.9
Cc1ccc(Sc2nc([N+](=O)[O-])nn2C)cc1,-8.1,-3.6,0.9,17.4,0.9,-1.0
COc1ccc(Cn2c(SCc3ccccc3C)nc3cc(OC)c(OC)cc3c2=N)cc1,-16.0,1.7,1,100.5*,1,-1.3
O=C(Cc1cccc2ccccc12)N/N=C/c1ccc(Sc2nc3ccccc3s2)o1,-4.1,5.9,0.9,12.0,1,5.7
Cc1ccsc1C(=O)OCc1csc(-c2ccccc2)n1,28.3,0.3,0.9,5.0,1,67.0*
CNC(=O)c1nnsc1S(=O)c1ccc(Cl)cc1 (centres undefined),1.9,3.3,1.1,100.3*,1.1,58.9
COc1cc(C(=O)NNC(=S)Nc2ccc(S(N)(=O)=O)cc2)cc(OC)c1OC,27.0,-7.3,0.4,-8.4,0.7,14.4
CCOCCCNC(=O)C(NC(=O)c1cnccn1)c1ccc(C)cc1 (centres undefined),-204.4,-2.5,0.9,-3.4,1,-0.6
CCOC(=O)Nc1ccc2c(CN3C(=O)NC4(CCCC4)C3=O)cc(=O)oc2c1,-414.9,-9.2,1,7.2,0.9,-3.4
COc1cc(CNC(=O)c2ccc(Cn3nc(C)c(Cl)c3C)o2)cc(OC)c1,13.3,2.1,0.9,53.0*,0.8,0.2
CC(C)(C)c1ccc(NC(=O)Nc2ccc3ccccc3n2)cc1,0.4,-0.8,/,/,/,/
CCCC(=O)NC(=S)c1c(C)n(C)n(-c2ccccc2)c1=O,1.8,3.6,1.5,-8.0,1.6,-12.5
O=C(NCc1cccs1)c1cnc2sccn2c1=O,-9.1,-7.3,0.8,-10.1,0.9,6.7
SMILES,Calpain2 inh,Rad51 HR inh,PMI activator,L major viab,PMI act satM6P,WT yeast gro inh
COc1cccc(NC(=O)C2CC(=O)n3cnnc3S2)c1 (centres undefined),11.0,-7.0,0.5,3.6,0.9,14.9
CC(=O)/C=C/c1ccccc1O,8.9,-13.7,1.1,38.9,0.9,11.2
O=C(NCCCN1CCOCC1)c1ccc(CSc2ccc(Cl)cc2)cc1,-41.1,3.4,0.9,97.1*,0.9,52.4
COc1ccc(S(=O)(=O)NC(CC(=O)N2CCc3ccccc32)c2ccco2)cc1 (centres undefined),5.4,/,0.9,75.6*,0.9,15.2
CCOC(=O)C1=c2/c(=C/c3ccncc3)c(N)c(C(=O)OC)n2C(=O)C(c2ccncc2)S1 (centres undefined),-38.4,-11.6,1,55.7*,1,11.5
Cc1cc(N2CCN(C(=O)c3ccco3)CC2)n2nc(C)c(-c3ccc(Cl)cc3)c2n1,/,/,0.8,/,0.8,/
O=C(CSc1nc2ccccc2c(=O)n1-c1ccc(F)cc1F)Nc1ccc2c(c1)CCC2,-14.7,3.9,0.9,99.0*,1,-6.8
COC(=O)C1=CN(c2cccc(C)c2)C=C(C(=O)OC)C1c1cc(OC)c(O)c([N+](=O)[O-])c1,-1.2,-7.5,0.9,2.3,0.9,-8.1
O=P(Cc1ccccc1)(c1ccccc1)c1ccccc1,14.5,1.2,0.9,-1.4,1,6.0
CC(C)C[C@H](NC(=O)OC(C)(C)C)c1nnc(SCc2ccccc2)o1,34.1,-7.3,0.8,84.6*,0.9,35.1
COc1ccc(Cc2nc3ccc(S(=O)(=O)N4CCOCC4)cc3[nH]2)cc1,18.0,/,1.1,0.4,1.1,79.4*
CC1(C)C2([N+](=O)[O-])CN3CC1([N+](=O)[O-])CN(C2)C3c1ccc(O)c(O)c1 (centres undefined),-12.7,0.4,/,/,/,/
COCCCNc1nc2c(-c3ccc(Cl)cc3)nnn2c2ccccc12,i,/,1,-4.0,1,4.1
O=C(CSc1ccc2nnc(-c3ccccn3)n2n1)Nc1nccs1,-2.1,-4.2,1.1,-4.6,1,-17.6
O=C(Cc1ccccc1Cl)NCCCn1ccnc1,49.2,8.9,1,61.8*,1.1,-7.6
O=C(OCc1nnc(-c2ccccc2)o1)C12CC3CC(CC(Br)(C3)C1)C2,47.2,-6.9,0.9,29.1,0.9,69.6*
